Reference: PubChem BioAssay
Records with an inconclusive call do not appear.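 The calls were made as follows, unless noted: active = inhibition over a set limit, the all-compound mean plus 3 SD, in both replicate runs; inconclusive = over that limit in just one replicate run; inactive = at or under that limit in both runs.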

Assays:
[1] = S. cerevisiae growth inhibition in permissive medium (OD615), pilot counter-assay for S. cerevisiae lifespan shortening project, permissive growth control (AID 705;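 active = growth inhibition above 25% in both replicates, a cutoff set 3 SD above the mean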); conditions: OD615, 24 h, at 10 µM, hits give high values
How it was run: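 Material: engineered DeaD yeast; Compound: one dose 10 µM, DMSO 0.25% final; Detection: absorbance (optical density) at 615 nm; Buffer or medium: permissive raffinose/galactose medium; Timing: 24 h exposure, 30 °C.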

[2] = S. cerevisiae growth inhibition in restrictive medium, OD615, pilot screen, restrictive growth control, yeast lifespan reduction project (AID 706;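 active = growth inhibition above a set limit, 3 SD over mean compound inhibition, in both replicates, cut at about 43% in these data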;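 also: modified DeaD lifespan yeast strain shifted to restrictive glucose medium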); conditions: OD615, 48 h, at 10 µM, hits give high values
How it was run: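 Buffer or medium: restrictive glucose medium (CSMM-D); test system: modified S. cerevisiae; doses: single dose of 10 µM compound final, 0.25% DMSO; schedule: 48 h compound exposure at 30 °C; detection: absorbance (optical density) measured at 615 nm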

[3] = doxorubicin toxicity protection in MRP-1 cells – H69AR cells, CellTiter-Glo, duplicate, MRP-1 activator project, pilot screen (AID 807;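 active = viability increase at or above a cutoff of the median across tested compounds plus 3 SD, cut at about 8.5% in these data, passing the limit was not always enough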;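 also: compound pretreatment 18-22 h then 72 h combined with doxorubicin; 0% = doxorubicin alone and 100% = vehicle without doxorubicin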); conditions: H69AR viability with doxorubicin, CellTiter-Glo luminescence; at 10 µM; hits give high values
[4] = viability of HCT116 without oncogenic beta-catenin – human colon tumor cells, pilot screen (AID 823;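 active = cell viability at or below a set limit in both duplicate runs, the limit being the all-compound median minus 4 SD, cut at about 23% in these data, passing the limit was not always enough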;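 also: 0% = wells killed by 20 µM Hyamine and 100% = untreated DMSO cell wells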); conditions: HCT116 beta-catenin knockout viability, CellTiter-Glo, 60 h; at 10 µM; hits give low values
[5] = viability of PTEN-null HCT116 cells – cell-based, HCT116 clonal line, CellTiter-Glo, pilot screen (AID 824;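 active = viability at or below 27.92% in each of two runs, the all-compound median minus 4 SD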;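 also: 0% = 20 µM Hyamine control and 100% = vehicle cell control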); conditions: HCT116 PTEN-deleted viability, 60 h, at 10 µM, hits give low values
[6] = RAM pathway blockade in budding yeast – dse1pr::URA3 reporter, 5-FOA selection, pilot screen (AID 869);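 also: 0% = DMSO wells with no growth and 100% = 10 µM 1-NA-PP1 with full growth; RAM network block rescues cells from 5-FOA so hits raise OD615 growth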; conditions: S. cerevisiae dse1pr::URA3 5-FOA growth, OD615, 2 d; at 10 µM; hits give high values; strain carries analog-sensitive mutant Cbk1 kinase
[7] = RAM signaling pathway blockade in yeast – S. cerevisiae, Pdr1DBD-CYC8 efflux-inhibited sensitized strain, primary screen (AID 1298;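 active = RAM network inhibition above 8.4% in each of two replicates, 3 SD over the compound average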;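 also: 0% = DMSO untreated cells without growth and 100% = 10 µM 1-NA-PP1 full growth; higher means more yeast growth rescued from 5-FOA killing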); conditions: S. cerevisiae cbk1-as DSE1-URA3 strain, 5-FOA growth OD615, 2 d; at 50 µM; hits give high values

CCNc1nc(C)cc(COC)c1C#N
inactive: growth inhibition [1] -6.41% | growth inhibition [2] -0.29% | viability increase [3] -0.27% | viability [4] 97.7% | viability [5] 102% | inhibition [6] 1.4% | RAM network inhibition [7] -0.06%

c1cc2c3c(cccc3c1)C(N1CCCCC1)=N2
inactive: growth inhibition [1] 1.8% | growth inhibition [2] -3.38% | viability increase [3] -4.54% | viability [4] 72.1% | viability [5] 74.4% | inhibition [6] 0.665% | RAM network inhibition [7] 1.88%

CCOC(=O)c1nnn(-c2nonc2N)c1-c1ccccc1
inactive: growth inhibition [1] -8.1% | growth inhibition [2] 7.27% | viability increase [3] -0.46% | viability [4] 98.7% | viability [5] 103% | inhibition [6] 2.83% | RAM network inhibition [7] 5.09%

COc1ccc(OC)c2c1sc(=NC(=O)C(C)C)n2C
inactive: growth inhibition [1] -3.95% | growth inhibition [2] 17.4% | viability increase [3] -3.34% | viability [4] 79.2% | viability [5] 74.1% | inhibition [6] 0.575% | RAM network inhibition [7] 3%

CC1(C)CC(=O)c2cc(C(=O)N3CCN(CCO)CC3)c(=O)n(-c3ccc(Cl)cc3)c2C1
inactive: growth inhibition [1] -6.56% | growth inhibition [2] -25.4% | viability increase [3] -0.93% | viability [4] 103% | viability [5] 100% | inhibition [6] 1.81% | RAM network inhibition [7] 3.06%

O=C1CC(c2ccc(S(=O)(=O)NCc3ccncc3)cc2)CN1 (configuration not stated)
inactive: growth inhibition [1] -10.3% | growth inhibition [2] -7.88% | viability increase [3] -0.07% | viability [4] 99.7% | viability [5] 97.2% | inhibition [6] 1.73% | RAM network inhibition [7] 1.15%

O=S(=O)(Nc1nnc(-c2ccccc2)s1)c1ccc(Cl)cc1
inactive: growth inhibition [1] 4.67% | growth inhibition [2] 14.4% | viability increase [3] -0.34% | viability [4] 104% | viability [5] 105% | inhibition [6] 3.29% | RAM network inhibition [7] 1.95%

O=C(C1Cc2ccccc2O1)N1CCCCC1 (configuration not stated)
inactive: growth inhibition [1] -0.465% | growth inhibition [2] 2.46% | viability increase [3] -1.5% | viability [4] 103% | viability [5] 101% | inhibition [6] 0.17% | RAM network inhibition [7] 4.37%

Cc1nn(-c2ccccc2)c2sc(C(=O)OCN3C(=O)c4ccccc4C3=O)cc12
inactive: growth inhibition [1] -8.01% | growth inhibition [2] -6.25% | viability increase [3] -3.32% | viability [4] 83.6% | viability [5] 85.2% | inhibition [6] 2.55% | RAM network inhibition [7] 4.24%

COc1ccccc1N(CC(=O)Nc1ccccc1C(=O)NC(C)C)S(C)(=O)=O
inactive: growth inhibition [1] -3.27% | growth inhibition [2] -16.6% | viability increase [3] -0.99% | viability [4] 86.6% | viability [5] 77% | inhibition [6] 1.95% | RAM network inhibition [7] -0.28%

COc1ccc(C)cc1NC(=O)CSc1nnc(-c2ccc(OC)c(OC)c2)n1N
inactive: growth inhibition [1] 3.19% | growth inhibition [2] 14% | viability increase [3] -1.57% | viability [4] 102% | viability [5] 98.9% | inhibition [6] 0.235% | RAM network inhibition [7] 7.82%

CCN(CCNC(=O)C1CCCN(S(=O)(=O)c2cnc[nH]2)C1)c1ccccc1 (configuration not stated)
inactive: growth inhibition [1] -0.145% | growth inhibition [2] -6.85% | viability increase [3] -0.77% | viability [4] 106% | viability [5] 101% | inhibition [6] 0.775% | RAM network inhibition [7] 3.46%

CC(=O)c1ccc(NC(=O)C2CCCN2S(=O)(=O)c2ccc(F)cc2)cc1 (configuration not stated)
inactive: growth inhibition [1] -5.81% | growth inhibition [2] 0.06% | viability increase [3] 0.59% | viability [4] 98.5% | viability [5] 96.2% | inhibition [6] 2.9% | RAM network inhibition [7] 1.64%

COCc1nc(-c2ccc(-c3ccc(OC)cc3)nc2OC)no1
inactive: growth inhibition [1] 11.9% | growth inhibition [2] 3.28% | viability increase [3] -0.98% | viability [4] 71% | viability [5] 72.2% | inhibition [6] 1% | RAM network inhibition [7] 2.1%

Cc1nn(C)c(C)c1S(=O)(=O)N(CC(=O)Nc1ccccn1)c1ccc(C(C)C)cc1
inactive: growth inhibition [1] -2.97% | growth inhibition [2] -15.5% | viability increase [3] -1.21% | viability [4] 80.1% | viability [5] 82.2% | inhibition [6] 2% | RAM network inhibition [7] -0.48%

CC(C)c1ccc(C2CC(=O)N3CN(C)CSC3=C2C#N)cc1 (configuration not stated)
inactive: growth inhibition [1] 4.19% | growth inhibition [2] 25% | viability increase [3] -4.3% | viability [4] 91.4% | viability [5] 93.9% | inhibition [6] 1.75% | RAM network inhibition [7] -0.52%

O=C(O)CCn1c(-c2ccccc2)cc2c1CCCC2=O
inactive: growth inhibition [1] 1.65% | growth inhibition [2] -0.555% | viability increase [3] -0.35% | viability [4] 95.7% | viability [5] 95% | inhibition [6] 4.84% | RAM network inhibition [7] 0.47%

Cc1ccccc1-c1nc(CN2CCC(C(=O)N3CCN(c4ccccn4)CC3)CC2)c(C)o1
inactive: growth inhibition [1] -7.71% | growth inhibition [2] -18.8% | viability increase [3] -5.67% | viability [4] 61.6% | viability [5] 67.7% | inhibition [6] 1.33% | RAM network inhibition [7] -0.47%

c1ccc(N2CCN(C3CCSC3)CC2)cc1 (configuration not stated)
inactive: growth inhibition [1] -20.2% | growth inhibition [2] -15.7% | viability increase [3] 1.11% | viability [4] 96% | viability [5] 94.3% | inhibition [6] 1.05% | RAM network inhibition [7] -1.2%

CCc1cc(C(=O)Cc2ccc(F)cc2)c(O)cc1O
inactive: growth inhibition [1] -1.34% | growth inhibition [2] -3.73% | viability increase [3] -3.8% | viability [4] 98.8% | viability [5] 86.5% | inhibition [6] 0.665% | RAM network inhibition [7] -2.4%

CCCCn1c(C(C)NC(=O)COC)nc2ccccc21 (configuration not stated)
inactive: growth inhibition [1] -3.38% | growth inhibition [2] 1.68% | viability increase [3] -0.01% | viability [4] 91.4% | viability [5] 101% | inhibition [6] 1.94% | RAM network inhibition [7] 0.2%

Cc1cccc(N(C)c2cc(C)nc3ncnn23)c1
inactive: growth inhibition [1] 2.75% | growth inhibition [2] 3.99% | viability increase [3] -1.19% | viability [4] 97.3% | viability [5] 99.6% | inhibition [6] 0.99% | RAM network inhibition [7] 4.73%

O=C(c1cnn2ccccc12)N(Cc1ccco1)C1CCCC1
inactive: growth inhibition [1] -12% | growth inhibition [2] -4.11% | viability increase [3] -3.08% | viability [4] 70% | viability [5] 69.8% | inhibition [6] 2.74% | RAM network inhibition [7] 1.62%

COc1ccc(Cl)cc1Nc1nc(N2CCCC2)nc(N2CCCC2)n1
inactive: growth inhibition [1] 2.74% | growth inhibition [2] 2.22% | viability increase [3] 0.95% | viability [4] 95.5% | viability [5] 93.3% | inhibition [6] 0.095% | RAM network inhibition [7] 6.43%

CC1CN(S(=O)(=O)c2ccc(Cl)c(S(=O)(=O)N3CC(C)OC(C)C3)c2)CC(C)O1 (configuration not stated)
inactive: growth inhibition [1] -13.5% | growth inhibition [2] -17.1% | viability increase [3] -0.41% | viability [4] 89% | viability [5] 87.1% | inhibition [6] 4.11% | RAM network inhibition [7] 1.17%

CC1(C)Nc2ccccc2N(CC(=O)N2CCCCC2)C1=O
inactive: growth inhibition [1] 0.325% | growth inhibition [2] -1.38% | viability increase [3] -0.05% | viability [4] 107% | viability [5] 103% | inhibition [6] -0.16% | RAM network inhibition [7] 0.97%

CCSc1nnc(NC(=O)CCc2ccccc2)s1
inactive: growth inhibition [1] 0.055% | growth inhibition [2] -7.23% | viability increase [3] -1.7% | viability [4] 88.7% | viability [5] 95.1% | inhibition [6] 3.51% | RAM network inhibition [7] 3.66%

CC(=O)Nc1nc2cc3c(cc2s1)OCO3
inactive: growth inhibition [1] -3.77% | growth inhibition [2] -8.01% | viability increase [3] -1.9% | viability [4] 96.4% | viability [5] 91.9% | inhibition [6] 1.81% | RAM network inhibition [7] 5.55%

Cc1ccc2c(CC(=O)Nc3nc(C)cs3)coc2c1
inactive: growth inhibition [1] -5.02% | growth inhibition [2] 0.02% | viability increase [3] 0.52% | viability [4] 76.5% | viability [5] 80.4% | inhibition [6] 1.38% | RAM network inhibition [7] 0.88%

COc1ccc(NC(=O)N(CCCN2CCOCC2)Cc2cccnc2)c(OC)c1
inactive: growth inhibition [1] -7.71% | growth inhibition [2] -3.92% | viability increase [3] -1.79% | viability [4] 100% | viability [5] 103% | inhibition [6] 1.03% | RAM network inhibition [7] 1.81%

CCOC(=O)C(CCC#N)(CCC#N)C(=O)OCC
inactive: growth inhibition [1] -11.9% | growth inhibition [2] -5.42% | viability increase [3] -0.16% | viability [4] 95.9% | viability [5] 102% | inhibition [6] 0.445% | RAM network inhibition [7] 5.31%

CCCn1c(CN(Cc2ccccc2)Cc2ccccc2)nc2c1c(=O)n(C)c(=O)n2C
inactive: growth inhibition [1] -1.94% | growth inhibition [2] -8.84% | viability increase [3] 0.21% | viability [4] 69.2% | viability [5] 59.7% | inhibition [6] 1.22% | RAM network inhibition [7] 8.87%

COc1ccccc1N1C(=O)N(C(C)=O)C2C1Nc1ccccc1N2C (configuration not stated)
inactive: growth inhibition [1] -2.22% | growth inhibition [2] -10% | viability increase [3] -5.51% | viability [4] 78.2% | viability [5] 86.5% | inhibition [6] 1.71% | RAM network inhibition [7] 4.65%

COc1ccc(C(=O)Nc2cc(=O)n(C)c(=O)n2C)cc1OC
inactive: growth inhibition [1] -0.79% | growth inhibition [2] 6.3% | viability increase [3] -1.84% | viability [4] 104% | viability [5] 94.2% | inhibition [6] 1.09% | RAM network inhibition [7] -1.14%

Cc1cccc(NC(=O)CSc2nnc(-c3ccccc3)n2N)c1C
inactive: growth inhibition [1] -9.02% | growth inhibition [2] -15.1% | viability increase [3] -2.08% | viability [4] 94.4% | viability [5] 90.2% | inhibition [6] 1.85% | RAM network inhibition [7] 0.16%

Cc1ccc(Nc2cc(C)nc3nc(C)nn23)cc1
inactive: growth inhibition [1] -3.6% | growth inhibition [2] -11.9% | viability increase [3] -3.16% | viability [4] 97.4% | viability [5] 95.7% | inhibition [6] 2.35% | RAM network inhibition [7] 3.26%
